Bioassay records from PubChem.
This is a sample that favours compounds with a hit; in the whole collection about 1.6% have one here.
LEDGF integ inh: blocks HIV-1 LEDGF/p75-dependent DNA integration; TR-FRET IN-LEDGF/p75 DNA integration, Eu/Cy5; inhibition, % at 3.7 µM; hit rate 0.64% among 370,000; AID 743269;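 active = inhibition above the screen-wide mean plus 3 SD, cut at about 13% in these data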;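 note: signal is the Cy5 over europium emission ratio at 671 and 618 nm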
UHRF1 binding: UHRF1 methyl-DNA binding inhibition; UHRF1 binding to methylated oligo, TR-FRET; inhibition, % at 4.4 µM; hit rate 0.75% among 370,000; AID 687016; in the data active = inhibition above about 21%;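 note: UHRF1 SRA domain binding a hemimethylated CpG hairpin DNA probe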
MBD2 DNA inh: blocks human MBD2 binding to methylated DNA. Q9UBB5. TR-FRET, MBD2 binding to methylated oligonucleotide. inhibition, % at 4.4 µM. hit rate 0.31% among 370,000. AID 686964; in the data active = inhibition above about 13%
Target sequence (Q9UBB5 whole entry, looked up): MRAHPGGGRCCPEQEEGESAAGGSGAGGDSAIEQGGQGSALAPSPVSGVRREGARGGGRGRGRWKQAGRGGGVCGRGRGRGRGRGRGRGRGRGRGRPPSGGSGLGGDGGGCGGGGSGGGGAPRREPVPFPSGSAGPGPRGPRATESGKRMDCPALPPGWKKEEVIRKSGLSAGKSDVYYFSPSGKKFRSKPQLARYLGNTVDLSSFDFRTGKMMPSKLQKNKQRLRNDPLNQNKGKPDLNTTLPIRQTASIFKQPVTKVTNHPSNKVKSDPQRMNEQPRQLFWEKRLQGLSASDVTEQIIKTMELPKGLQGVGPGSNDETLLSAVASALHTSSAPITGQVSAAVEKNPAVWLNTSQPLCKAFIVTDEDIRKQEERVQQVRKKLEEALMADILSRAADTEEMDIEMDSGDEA
TDP2 absorb: TDP2 (human) inhibition, absorbance primary screen; O95551; recombinant TDP2, T5PNP hydrolysis, p-nitrophenol absorbance 415 nm; hit rate 0.34% among 370,000; inhibition, % at 12.8 µM;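 active = inhibition above the mean of all tested compounds plus 3 SD, set per campaign, cut at about 25% in these data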
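Evaluation: % inhibition relative to enzyme-containing and enzyme-free wells. Material: recombinant human TDP2. Benchmarks: enzyme-free and DMSO wells. Timing: enzyme reaction with compound for 2 h at 37 °C. Compound dosing: 12.8 µM only. Measured by: p-Nitrophenol epi absorbance. Reagent: T5PNP substrate at 5 mM, a TopII-DNA adduct mimic. Replication: single well per compound.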
TDP2 confirm: human TDP2 inhibition, confirmation; shares compounds with TDP2 absorb; recombinant human TDP2, absorbance read-out; inhibition, % at 12.8 µM; hit rate 22% among 1,100; in the data active = inhibition above about 25%
Numbers stand for hits; - = inactive; . = no result given.

SMILES	LEDGF integ inh	UHRF1 binding	MBD2 DNA inh	TDP2 absorb	TDP2 confirm
CC(C)NC(=O)COc1ccc(OCc2ccccc2)cc1	-	-	-	-	.
Oc1ccc2ccccc2c1C=NC12CN3CCN(CN(C3)C1)C2	23.5	-	-	52.9	35.5
CC1=C(C(=O)N(C(C)C)C(C)C)CC(CC(=O)NCCCN(C)C)C(=O)N1CCCN1CCCC1=O (configuration not stated)	-	-	-	-	.
CCN(CC)CCNC(=O)c1c(O)c2cc(OC)c(OC)cc2[nH]c1=O	-	-	-	24.6	-
Cc1ccc(-n2c(SCC(=O)Nc3cccc4ccccc34)nnc2-c2cnccn2)cc1	-	-	-	-	.
Cc1cc(-c2ccc(C)c(S(=O)(=O)NCc3ccc(OC(C)C)cc3)c2)on1	-	-	-	31.6	-
CCc1ccc(S(=O)(=O)Nc2ccc(O)c3ccccc23)cc1	-	-	-	53.6	-
C=CCN1C(=O)[C@H](CC(=O)NCC23CC4CC(CC(C4)C2)C3)[C@@]2(C(=O)OC)CCCCC=C12	-	-	-	-	.
Cc1ccc(NC(=O)CSCc2cc(=O)n3ccsc3n2)c(C)c1	-	-	-	33.5	-
CCC(NC(=O)CN1CCN(c2cccc(OC)c2)CC1)c1ccccc1 (configuration not stated)	-	-	-	-	.
COc1ccc(CCNC(=O)Cn2c(=O)n(CCCC(=O)NCc3ccco3)c(=O)c3sccc32)cc1OC	-	-	-	26.5	-
O=C(Nc1c(-c2ccccc2)[nH][nH]c1=O)c1ccc(Br)cc1	-	-	-	33.3	-
Oc1ccccc1/C=N/Nc1nn[nH]n1	-	-	-	-	.
CCN(CCCNS(=O)(=O)c1cc(-c2cc(C)no2)ccc1C)Cc1ccccc1	-	-	-	47.5	-
C=CCN1C(=O)[C@@H](CC(=O)N2CCN(C(=O)C3CC3)CC2)[C@]2(C(=O)OC)CCCCC=C12	-	-	-	-	.
CCOC(=O)C1CCN(C2CC(=O)N(c3ccc(OCC)cc3)C2=O)CC1 (configuration not stated)	-	-	-	-	.
COc1ccc(/C=C2\CC3(OC(=O)c4ccc(F)cc4)CCCN2C3)cc1 (configuration not stated)	-	-	-	-	.
O=C(O)c1ccc2nc(-c3ccccc3)c(-c3ccccc3)nc2c1	-	-	-	-	.
COC(=O)C[C@@H]1CC[C@H](NC(=O)Cc2ccccn2)[C@@H](CO)O1	-	-	-	27.5	-
COc1ccc(CCN(C(=O)C(F)(F)F)C(C(=O)NC2CCCC2)c2cccs2)cc1OC (configuration not stated)	-	-	-	-	.
CCOC(=O)C1CCN(S(=O)(=O)c2cc(C(=O)N3CCCCC3)ccc2OC)CC1	-	-	-	25.1	-
CSc1ccc(CN2CCCC(CO)(Cc3ccccc3)C2)cc1 (configuration not stated)	-	-	-	-	.
Cc1cc(-c2n[nH]c(=S)n2N=Cc2cc(Br)ccc2F)n[nH]1	-	-	-	-	.
COc1ccc(C(=O)Nc2ccc(NC(=O)c3ccco3)cc2)cc1	-	-	-	-	.
CCc1ccc(S(=O)(=O)Nc2cc(SCC(=O)O)c(O)c3ccccc23)cc1	-	-	-	51.1	34.8
SMILES	LEDGF integ inh	UHRF1 binding	MBD2 DNA inh	TDP2 absorb	TDP2 confirm
CCN(CC)CCNC(=O)c1ccc(NCN2C(=O)NC(c3ccccc3)(c3ccccc3)C2=O)cc1	-	-	-	-	.
CCCCn1c(NC(=O)c2ccccc2Cl)c(C#N)c2nc3ccccc3nc21	-	-	-	38.2	71.9
CCN(CC)C(=O)[C@H]1C[C@H](CC(=O)NCCC2=CCCCC2)C(=O)N2CCc3c([nH]c4cc(CCC(=O)N(C)C)ccc34)[C@]12C	-	-	-	-	.
COc1ccc(-n2c(NC(=O)c3ccco3)c(C#N)c3nc4ccccc4nc32)cc1	-	-	-	60.2	67.5
O=C(COC(=O)c1nc(Cl)ccc1Cl)c1ccccc1Cl	-	-	-	29.3	-
C/C(=N\Nc1cccc(C(=O)O)c1)c1cc2ccccc2o1	-	-	-	-	.
Cc1ccc(Nc2nc(N)nc(CN3CCCCCC3)n2)c(C)c1	-	-	-	38.4	-
COc1ccc(-c2[nH][nH]c(=O)c2NC(=O)c2ccc(C)cc2)cc1	-	-	-	24.6	30.5
Cc1ccn2c(Cc3ccccc3)c(-c3ccc(Br)cc3)nc2c1	-	-	-	-	.
COc1ccc(-n2c(SCC(=O)Nc3ccccc3-c3ccccc3)nnc2-c2ccccc2)cc1	-	-	-	-	.
COc1ccc(C(=O)COC(=O)Cc2c[nH]c3ccccc23)c(OC)c1	-	-	-	-	.
CCOC(=O)c1c(NC(=O)c2ccco2)n(C2CCCCC2)c2nc3ccccc3nc12	-	-	-	59.8	60.2
O=C(Nc1c(-c2ccccc2)[nH][nH]c1=O)c1cccs1	-	-	-	41.9	-
